Data from paper PMC3988618 (Messenger (Los Angeles, Calif. : Print), 2012).
pIC50, pKd: −log10 of the molar value.

What was measured:
type 1 InsP3R (InsP3R1) = type 1 InsP3R (InsP3R1) (Mus musculus, UniProt P11881); assay: Inhibition of Ins; type: cell-based; details: for pIC50: read-out: Ins P3R antagonism IC50 (inhibition of Ins(1,4,5)P3-induced Ca2+ release), permeabilized L15 fibroblasts overexpressing InsP3R1, Ca2+ release induced by 250 nM Ins(1,4,5)P3
Summary of the method: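 Mouse InsP3R1-overexpressing L15 fibroblasts, confluent (days 6–8), saponin-permeabilized (40 μg ml−1, 10 min); stores loaded 45 min with 150 nM free 45Ca2+, ATP, NaN3, pH 6.8; 30 °C. Efflux with 1 mM EGTA plus 10 μM thapsigargin, sampled every 2 min; Ins(1,4,5)P3 given 2 min, compound 6 min around it. Release taken as fractional loss over basal leak; Hill fits; 3–4 experiments in duplicate.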

InsP3R [1] = details: bovine adrenal cortex microsomes; ref Poitras, 1993; cited from earlier work
InsP3R [2] = details: ref Vandeput, 2007; cited from earlier work
[3] = molecular target: T1, human type I Ins(1,4,5)P3 5-phosphatase (Homo sapiens, UniProt Q14642); assay: Ins; type: biochemical; details: ratio of IC50 values
T1 sequence (Q14642 1-412): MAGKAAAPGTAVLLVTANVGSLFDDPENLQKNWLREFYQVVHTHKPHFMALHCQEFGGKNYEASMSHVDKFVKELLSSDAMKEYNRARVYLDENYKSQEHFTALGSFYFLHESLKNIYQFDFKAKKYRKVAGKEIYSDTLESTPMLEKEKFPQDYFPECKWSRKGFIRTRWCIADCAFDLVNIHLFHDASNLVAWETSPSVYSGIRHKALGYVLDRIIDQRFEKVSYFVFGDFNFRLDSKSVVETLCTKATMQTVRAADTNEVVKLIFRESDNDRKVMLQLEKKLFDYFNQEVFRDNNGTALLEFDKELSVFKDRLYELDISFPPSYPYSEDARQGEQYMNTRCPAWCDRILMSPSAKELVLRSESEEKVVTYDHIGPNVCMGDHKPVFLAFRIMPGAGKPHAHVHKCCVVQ
Summary of the method: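 Recombinant human type I Ins(1,4,5)P3 5-phosphatase; inhibition by test compound read by malachite green phosphate detection with 1.0 μmol Ins(1,4,5)P3 substrate.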

Chain of type 1 InsP3R (InsP3R1) (P11881 whole entry): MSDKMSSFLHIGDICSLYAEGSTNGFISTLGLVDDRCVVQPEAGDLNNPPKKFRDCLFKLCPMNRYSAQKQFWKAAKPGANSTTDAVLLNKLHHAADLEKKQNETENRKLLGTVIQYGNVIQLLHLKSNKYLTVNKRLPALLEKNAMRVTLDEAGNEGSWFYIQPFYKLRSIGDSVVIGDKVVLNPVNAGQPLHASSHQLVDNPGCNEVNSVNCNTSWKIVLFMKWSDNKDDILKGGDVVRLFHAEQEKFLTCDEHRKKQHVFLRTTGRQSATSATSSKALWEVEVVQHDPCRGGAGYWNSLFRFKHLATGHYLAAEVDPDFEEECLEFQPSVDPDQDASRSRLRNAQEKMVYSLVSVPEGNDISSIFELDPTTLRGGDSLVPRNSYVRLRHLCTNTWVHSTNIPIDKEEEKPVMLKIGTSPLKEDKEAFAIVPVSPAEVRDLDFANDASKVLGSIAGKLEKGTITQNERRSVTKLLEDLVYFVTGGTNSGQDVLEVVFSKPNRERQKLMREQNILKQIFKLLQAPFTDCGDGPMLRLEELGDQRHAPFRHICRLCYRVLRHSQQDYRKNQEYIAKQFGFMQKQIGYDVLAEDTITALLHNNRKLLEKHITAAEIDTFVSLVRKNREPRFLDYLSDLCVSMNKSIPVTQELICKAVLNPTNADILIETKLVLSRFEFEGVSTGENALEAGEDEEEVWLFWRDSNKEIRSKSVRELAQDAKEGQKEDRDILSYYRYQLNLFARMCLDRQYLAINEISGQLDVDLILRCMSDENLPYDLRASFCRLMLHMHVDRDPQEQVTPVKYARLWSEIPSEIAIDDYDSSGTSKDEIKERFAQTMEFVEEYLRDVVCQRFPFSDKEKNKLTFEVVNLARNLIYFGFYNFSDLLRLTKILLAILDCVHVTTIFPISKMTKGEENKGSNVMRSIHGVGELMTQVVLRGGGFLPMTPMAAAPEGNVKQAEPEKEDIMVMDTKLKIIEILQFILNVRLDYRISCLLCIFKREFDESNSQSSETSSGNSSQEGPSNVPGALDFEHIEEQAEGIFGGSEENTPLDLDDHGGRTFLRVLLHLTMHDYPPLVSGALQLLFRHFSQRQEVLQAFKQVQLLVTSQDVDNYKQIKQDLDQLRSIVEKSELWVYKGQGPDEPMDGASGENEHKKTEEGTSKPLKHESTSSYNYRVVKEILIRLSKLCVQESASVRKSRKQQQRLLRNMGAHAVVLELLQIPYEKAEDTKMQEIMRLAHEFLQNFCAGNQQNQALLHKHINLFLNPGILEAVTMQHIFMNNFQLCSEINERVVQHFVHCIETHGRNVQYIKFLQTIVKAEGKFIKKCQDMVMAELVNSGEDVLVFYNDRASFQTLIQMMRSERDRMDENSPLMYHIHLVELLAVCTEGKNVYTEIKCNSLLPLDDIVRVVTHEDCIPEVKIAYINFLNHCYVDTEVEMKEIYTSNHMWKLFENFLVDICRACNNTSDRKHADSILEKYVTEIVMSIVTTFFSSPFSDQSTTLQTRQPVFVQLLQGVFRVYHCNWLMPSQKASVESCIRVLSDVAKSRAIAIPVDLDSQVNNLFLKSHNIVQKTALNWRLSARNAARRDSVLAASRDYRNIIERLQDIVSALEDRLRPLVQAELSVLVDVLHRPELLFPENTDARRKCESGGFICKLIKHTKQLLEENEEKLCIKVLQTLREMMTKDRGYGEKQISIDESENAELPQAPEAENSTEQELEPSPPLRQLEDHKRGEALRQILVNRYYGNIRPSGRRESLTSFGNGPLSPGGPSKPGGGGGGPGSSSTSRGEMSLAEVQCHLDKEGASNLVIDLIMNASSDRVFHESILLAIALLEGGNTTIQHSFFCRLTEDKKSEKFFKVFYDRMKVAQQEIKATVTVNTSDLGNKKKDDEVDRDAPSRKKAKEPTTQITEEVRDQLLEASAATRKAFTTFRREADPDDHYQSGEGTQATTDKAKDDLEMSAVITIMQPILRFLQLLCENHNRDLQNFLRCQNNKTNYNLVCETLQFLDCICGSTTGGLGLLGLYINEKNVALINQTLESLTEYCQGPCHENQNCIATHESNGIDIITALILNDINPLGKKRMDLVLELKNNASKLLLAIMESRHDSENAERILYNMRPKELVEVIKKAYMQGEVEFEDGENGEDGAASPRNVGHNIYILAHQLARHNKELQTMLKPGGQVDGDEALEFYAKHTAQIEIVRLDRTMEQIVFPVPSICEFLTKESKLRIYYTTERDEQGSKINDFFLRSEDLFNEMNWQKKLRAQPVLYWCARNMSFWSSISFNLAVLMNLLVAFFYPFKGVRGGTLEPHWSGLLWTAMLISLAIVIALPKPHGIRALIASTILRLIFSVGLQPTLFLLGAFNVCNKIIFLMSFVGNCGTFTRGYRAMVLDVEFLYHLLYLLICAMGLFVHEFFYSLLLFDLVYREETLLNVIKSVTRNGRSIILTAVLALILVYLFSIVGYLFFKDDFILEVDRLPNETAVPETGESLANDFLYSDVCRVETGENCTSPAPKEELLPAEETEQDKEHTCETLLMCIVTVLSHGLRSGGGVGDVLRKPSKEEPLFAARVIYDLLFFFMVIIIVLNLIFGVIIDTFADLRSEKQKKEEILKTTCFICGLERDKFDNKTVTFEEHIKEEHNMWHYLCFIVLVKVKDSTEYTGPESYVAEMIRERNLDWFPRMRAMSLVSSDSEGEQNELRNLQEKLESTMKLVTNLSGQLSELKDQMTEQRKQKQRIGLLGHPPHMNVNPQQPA

O=P(O)(O)O[C@@H]1[C@H](O)[C@H](O)[C@@H](OP(=O)(O)O)[C@H](OP(=O)(O)O)[C@H]1O [Compound 1, Myo-inositol 1,4,5-trisphosphate, reference compound]
pKd (type 1 InsP3R (InsP3R1); read-out: apparent Kd for Ins(1,4,5)P3 at the receptor, absence of (8), Lineweaver-Burk plot of Ca2+ release): 6.40

O=P(O)(O)Oc1ccc(OP(=O)(O)O)c(OP(=O)(O)O)c1 [Compound 2, Benzene 1,2,4-trisphosphate]
Blocking of [3H]Ins(1,4,5)P3 binding, fold weaker than Ins(1,4,5)P3 (InsP3R [1]): ~10,000 fold

O=P(O)(O)Oc1cc(OP(=O)(O)O)cc(-c2c(OP(=O)(O)O)cc(OP(=O)(O)O)cc2OP(=O)(O)O)c1 [Compound 4, biphenyl 2,3′,4,5′,6-pentakisphosphate, reference compound]
pIC50 (type 1 InsP3R (InsP3R1)): 6.38 | IC50 as Ins(1,4,5)P3 receptor antagonist (InsP3R [2]): low micromolar range

O=P(O)(O)Oc1cc(OP(=O)(O)O)c(-c2cc(OP(=O)(O)O)c(OP(=O)(O)O)cc2OP(=O)(O)O)cc1OP(=O)(O)O [Compound 8, 2,2′,4,4′,5,5′-Biphenylhexakisphosphate]
Mode of inhibition at the InsP3R (type 1 InsP3R (InsP3R1); 200 nM compound at various Ins(1,4,5)P3 concentrations, Lineweaver-Burk plot): competitive inhibitor | Effect on Ins(1,4,5)P3-induced Ca2+ release (type 1 InsP3R (InsP3R1); 200 nM compound, low (0.1 μM) Ins(1,4,5)P3, not at high (3 μM) Ins(1,4,5)P3): strongly inhibited | pIC50 (type 1 InsP3R (InsP3R1)): 6.73 | 5-phosphatase inhibition, fold more potent than (10) [3]: ≥ 20 fold | 5-phosphatase inhibition, times better than (4) [3]: ~4 times

O=P(O)(O)Oc1cc(OP(=O)(O)O)c(OP(=O)(O)O)cc1OCCOc1cc(OP(=O)(O)O)c(OP(=O)(O)O)cc1OP(=O)(O)O [Compound 9]
pIC50 (type 1 InsP3R (InsP3R1)): 6.42 | 5-phosphatase inhibition, fold weaker than (8) [3]: 7 fold

O=P(O)(O)Oc1ccc(OCCOc2ccc(OP(=O)(O)O)c(OP(=O)(O)O)c2)cc1OP(=O)(O)O [Compound 10]
pIC50 (type 1 InsP3R (InsP3R1)): < 5.30 | Inhibition of Ca2+ release (type 1 InsP3R (InsP3R1); up to 10 μM compound, 250 nM Ins(1,4,5)P3): ineffective
